This is a sample that favours compounds with a hit; in the whole collection about 4.1% have one here.
Cl transport mod – modulates chloride dependent transport by human KCC2. Q9H2X9. KCC2 cells, thallium flux FluoZin-2 fluorescence. B-score of Tl+ flux slope (higher = more flux/activation; lower = inhibition) at 10 µM. 190,000 compounds, 2.2% hits. AID 1456;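 active = thallium flux slope and its plate-corrected score both differing from the plate sample mean at a set confidence after two filtering rounds, in either direction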;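 also: slope of fluorescence scaled to starting intensity during 10 to 20 s after thallium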
KCNQ1 act – human KCNQ1 channel potentiation or activation; P51787; CHO-K1 KCNQ1, thallium flux FluxOR fluorescence; stronger effect = higher value; B-score at 10 µM; 310,000 compounds, 0.35% hits; AID 2648;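 active = fluorescence ratio B-score, a plate-corrected score, at least three library SD, with initial intensity B-score within 5 SD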
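Doses: Single concentration per compound, DMSO matched to controls | Test system: KCNQ1-transfected CHO-K1 cells | Timing: 90 min dye loading and 20 min compound exposure, both at room temperature | Measured by: Kinetic FluxOR thallium fluorescence, 10-s 1-Hz baseline, 110-s post-stimulus read | Medium: Assay buffer with matched DMSO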
hERG rescue – compounds protecting human hERG from proarrhythmic drug block. AID 1511. 310,000 compounds, 0.51% hits. Q12809. CHO-hERG, FluxOR thallium flux, dofetilide IC70 present. activation (rescue from dofetilide block), less the hit threshold, % at 10 µM;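 active = activation above the mean of controls blocked by dofetilide plus 5 SD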;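 also: thallium influx through hERG after potassium depolarization seen as dye fluorescence rise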
KCNQ1 inh – inhibitors of human KCNQ1 potassium channel; P51787; CHO-K1 KCNQ1, FluxOR thallium flux fluorescence; stronger effect = higher value; B-score at 10 µM; 310,000 compounds, 1.3% hits;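 active = compounds whose thallium flux B-score, printed positive for inhibition, exceeds three library SD while starting fluorescence stays within three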;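 also: channel opened by potassium depolarization with thallium stimulus after 20 min compound exposure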
KCNK9 inh – blocks the human KCNK9 two-pore domain potassium channel | Q9NPC2 | HEK293 KCNK9, FluxOR thallium flux fluorescence; stronger effect = lower value | B-score at 10 µM | 310,000 compounds, 1.2% hits | AID 488922;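 active = ratio B-score over 3 SD below the library mean, with starting fluorescence within 5 SD of its mean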;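 also: negative B-score means less thallium flux so channel inhibition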
KCNK3 inh – human KCNK3 channel inhibition, primary screen; O14649; 340,000 compounds, 0.84% hits; CHO-KCNK3 thallium flux, FluxOR fluorescence; stronger effect = lower value; B-score at 10 µM;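 active = B-score under library mean minus 4 SD, starting fluorescence ratio at most library mean plus 5 SD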;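 also: more negative B-score means stronger inhibition of thallium flux through KCNK3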
KCNK9 inh conf – human KCNK9 inhibitor confirmation; shares compounds with KCNK9 inh; inhibition, % at 10 µM; HEK293 KCNK9 cells, FluxOR thallium flux fluorescence; 4,900 compounds, 43% hits;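 active = thallium signal inhibited by more than 5 SD of the compound-free buffer control wells, on both duplicate plates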;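 also: 0% = assay buffer control wells without compound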
Kir21 sel – mouse Kir2.1 off-target activity of KCNK9 modulators; shares compounds with KCNK9 inh; AID 492993; 4,900 compounds, 4% hits; Kir2.1 cells, FluxOR thallium flux fluorescence; inhibition, % at 10 µM;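 active = thallium signal drop more than 5 SD beyond the mean of the no-compound control wells, seen in both duplicate plates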;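 also: signal is fluorescence rise after thallium addition divided by baseline fluorescence; plate controls were assay buffer only for no effect and full block by chlorpromazine control for full effect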
Target sequence (P35561 whole entry, looked up): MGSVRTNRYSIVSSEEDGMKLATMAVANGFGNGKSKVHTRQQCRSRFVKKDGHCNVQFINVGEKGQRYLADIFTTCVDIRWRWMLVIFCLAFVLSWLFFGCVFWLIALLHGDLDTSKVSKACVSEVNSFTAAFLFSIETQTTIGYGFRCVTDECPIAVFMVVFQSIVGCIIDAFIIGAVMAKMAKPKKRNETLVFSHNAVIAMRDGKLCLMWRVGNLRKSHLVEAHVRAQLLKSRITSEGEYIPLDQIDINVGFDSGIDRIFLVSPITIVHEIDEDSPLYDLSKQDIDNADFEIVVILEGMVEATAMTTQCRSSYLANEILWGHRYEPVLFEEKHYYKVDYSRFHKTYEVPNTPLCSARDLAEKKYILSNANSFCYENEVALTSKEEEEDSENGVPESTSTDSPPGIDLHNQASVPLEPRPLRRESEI
KCNK9 uninduced – second counter-screen for KCNK9 modulators: effect in non-induced cells; shares compounds with KCNK9 inh; 4,900 compounds, 40% hits; inhibition, % at 10 µM; non-induced KCNK9-HEK293, FluxOR thallium flux; AID 492997;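 active = thallium signal drop beyond 5 SD of the untreated control mean, on both duplicate plates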;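 also: plate controls were buffer only IC0 wells for no effect and SID17386958 at its maximal inhibitory level for full effect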
KCNK3 confirm – human KCNK3 channel inhibition, confirmation assay. shares compounds with KCNK3 inh. CHO-KCNK3 thallium flux, FluxOR fluorescence; 0% buffer, 100% carvedilol maximal block. ratio percent of control, % at 10 µM. 2,400 compounds, 99% hits. AID 651638;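 active = ratio percent of control, averaged over triplicates, above buffer control mean plus 5 SD, cut at about 64% in these data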;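 also: ratio is the fluorescence rise from min to max over baseline after thallium stimulus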
KCNK3 uninduced – counter-screen for KCNK3 inhibitors: effect in non-induced cells. non-induced KCNK3 parental cells, FluxOR thallium flux; stronger effect = lower value. 2,400 compounds, 40% hits. thallium flux ratio (lower = more inhibition) at 10 µM. AID 651747. shares compounds with KCNK3 inh;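 active = thallium flux ratio, averaged over three wells, more than 5 SD below the buffer control mean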;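 also: host cells are CHO cells without KCNK3 induction; ratio is peak minus trough fluorescence over baseline then normalized to buffer controls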
Numbers without * were called inactive; i = inactive; nt = no result given.

SMILES | Cl transport mod | KCNQ1 act | hERG rescue | KCNQ1 inh | KCNK9 inh | KCNK3 inh | KCNK9 inh conf | Kir21 sel | KCNK9 uninduced | KCNK3 confirm | KCNK3 uninduced
CCOc1cc(N2CCOCC2)c(OCC)cc1NC(=O)CSc1ncccc1C(=O)O | nt | nt | nt | nt | nt | i | nt | nt | nt | nt | nt
O=C(CNC(=O)c1n[nH]c2ccccc12)Nc1ccc(F)c(F)c1F | nt | nt | nt | nt | nt | i | nt | nt | nt | nt | nt
Cn1cc(/C=N/n2cnc3sc4c(c3c2=O)CCCC4)c2ccccc21 | -2.7 | i | -14 | i | i | i | i | i | i | nt | nt
CCC(=O)n1nc(NCc2ccccc2OC)nc1NCc1ccccc1OC | -0.027 | i | -12 | 8* | i | i | i | i | i | nt | nt
O=C(Nc1ccccc1N1CCN(c2ccc(F)cc2)CC1)c1ccccc1 | -0.048 | i | -4 | i | -10* | -14* | i | i | 29%* | 125* | 0.15*
COCC(C)n1c(SCc2ccc(OC)c(F)c2)nc2ccccc2c1=O (centres undefined) | -0.97 | i | -13 | i | -18* | -11* | 76%* | i | 50%* | 116* | i
CCOC(=O)COn1c(=O)c(-c2cccs2)[n+]([O-])c2ccccc21 | 1.8 | i | -13 | i | -8.3* | i | 46%* | i | 47%* | nt | nt
CC(C)(C)C1CCC(=NNC(=O)CN(c2ccccc2)S(C)(=O)=O)CC1 (centres undefined) | 0.93 | i | -6 | i | i | i | nt | nt | nt | nt | nt
CCOC(=O)[C@H]1[C@H]2COc3ccc(Br)cc3[C@@H]2N2C(=O)CN(CC3CCCO3)C(=O)[C@@]12C (some centres undefined) | nt | nt | nt | nt | nt | i | nt | nt | nt | nt | nt
COc1ccccc1OCCCN1C(=O)C(=O)c2cccc(C)c21 | -0.72 | i | -15 | i | -12* | -10* | 49%* | i | i | 112* | i
O=C(Nc1cccc(OC(F)(F)F)c1)c1ccc(Br)o1 | nt | i | -15 | i | -10* | -9.6* | 44%* | i | i | 116* | i
CN(CCCC1CCCC1)C(=O)c1cc(COc2ccc(F)c(F)c2)on1 | nt | i | -8 | i | -8.8* | -9.2* | i | i | 38%* | 122* | i
Cc1cc(NC(=S)N(CCN2CCCCC2)Cc2ccco2)ccc1Cl | -0.55 | i | -13 | i | -8.2* | -11* | 25%* | i | 28%* | 108* | i
CCOC(=O)c1c(NC(=O)C(C)Sc2cn(C)c3ccccc23)sc2c1CCC2 (centres undefined) | i | i | -15 | i | i | i | i | i | i | nt | nt
CCOc1ncccc1C(=O)Nc1cccc(-c2nc3cccnc3s2)c1 | -0.46 | i | -11 | i | -10* | -9.6* | i | i | i | 101* | i
CCOC(=O)COc1c(OC)cc(Cl)cc1C1Nc2ccccc2C(=O)N1c1ccccc1 (centres undefined) | -0.82 | i | -6 | i | -11* | -11* | 56%* | i | 36%* | 107* | 0.14*
CC(C)Cc1ccc(/C=C/C(=O)N2CCCCC2)cc1 | 0.042 | i | -9 | i | -9.8* | -13* | 74%* | i | 39%* | 114* | i
COc1ccc(C(=O)OCC(O)COC(=O)c2ccc(OC)cc2)cc1 | nt | i | -7 | i | i | i | nt | nt | nt | nt | nt
CNC(=O)/C(C#N)=C/c1c(N2CCN(c3ccccc3)CC2)nc2c(C)cccn2c1=O | nt | i | -8 | i | i | i | nt | nt | nt | nt | nt
Cc1cc(Cl)ccc1C(=O)C1CCCN(C(=O)c2n[nH]c3c2CCCC3)C1 (centres undefined) | nt | i | -4 | i | i | i | i | i | i | nt | nt
Cc1cccc(-c2ocnc2C(=O)Nc2ccccc2NC(=O)c2ccccn2)c1 | nt | i | -9 | i | -11* | -9.7* | 36%* | i | 29%* | 109* | 0.16*
Cc1onc(-c2ccccc2Cl)c1C(=O)NC(=S)NCc1cccnc1 | 1.9 | i | -12 | i | i | i | i | i | i | nt | nt
CCCN(N=Nc1cccc([N+](=O)[O-])c1)c1cccc([N+](=O)[O-])c1 | 0.46 | i | -14 | i | -12* | -9.2* | 50%* | i | 43%* | 115* | i
CN(N=Nc1cccc([N+](=O)[O-])c1)c1cccc([N+](=O)[O-])c1 | -0.53 | i | -11 | i | -11* | i | i | i | 34%* | 90* | i
Cc1nn(Cc2ccc(C(=O)Nc3ccc(C(=O)OC(C)C)cc3)o2)c(C)c1Cl | -0.42 | i | -12 | i | -10* | -9.5* | 56%* | i | i | 107* | i
CC1(C)CC(=O)C2=C(C1)N1C(=C(C#N)C2c2ccccc2Cl)N=C(N)c2ccccc21 (centres undefined) | 0.56 | i | -10 | i | -15* | -13* | 42%* | i | 44%* | 90* | i
COc1cccc(-c2nn(-c3ccccc3)cc2C(=O)Nc2nccs2)c1 | -0.17 | i | -11 | 6* | -15* | -10* | 35%* | i | i | 100* | 0.12*
Cc1cc(C=O)c(C)n1-c1ccc(NC2CCCC2)c([N+](=O)[O-])c1 | nt | i | -9 | 6* | -17* | -9.1* | 60%* | i | 37%* | 122* | i
COc1ccc(C(=O)N2CCCC(Nc3ccc(C(C)C)cc3)C2)c(OC)n1 (centres undefined) | nt | i | -12 | i | i | i | i | i | i | nt | nt
c1coc(CN(Cc2ccco2)c2ncnc3c2oc2ccccc23)c1 | -1.8 | i | -9 | i | -18* | -12* | 70%* | i | i | 139* | 0.14*

Source: PubChem BioAssay (several laboratories)
